Data on one molecule can be found in ChEMBL document CHEMBL1781961, “Synthesis and in vitro antibacterial activity of 7-(3-alkoxyimino-4-amino-4-methylpiperidin-1-yl) fluoroquinolone derivatives” (Eur J Med Chem, 2011).

Data set [1] deals with Staphylococcus epidermidis. The data set is described as follows: Ratio of levofloxacin MIC to compound MIC for methicillin-sensitive Staphylococcus epidermidis 09-6. In kind it is functional. The method in brief:
(§1)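 MICs were measured by agar dilution on plates carrying serial twofold dilutions from […] down to 0.03. Plates were inoculated with 10⁴ cfu and incubated at 35 °C for 18 h. MIC was taken as the lowest concentration giving no visible growth. The ratio is the reference quinolone MIC divided by the test compound MIC for the same strain.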

Data set [2] relates to Staphylococcus aureus. Nature of the data set: Antibacterial activity against 10^4 CFU methicillin-resistant Staphylococcus aureus 08-1 after 18 hrs by CLSI agar dilution method. The note with it: 08-1, 18 h. In kind it is functional.
For data set [3], the system named is Pseudomonas aeruginosa. The data set is described as follows: Antibacterial activity against 10^4 CFU Pseudomonas aeruginosa ATCC 27853 after 18 hrs by CLSI agar dilution method. The format is functional. The conditions noted are these: ATCC 27853, 18 h. A general note: In agar dilution, organisms are placed on agar that contains the substance at set levels.

For data set [4], the system named is Staphylococcus epidermidis. Nature of the data set: Antibacterial activity against 10^4 CFU methicillin-resistant Staphylococcus epidermidis 09-2 after 18 hrs by CLSI agar dilution method. The format is functional. The conditions noted are these: 09-2, 18 h.
The subject of data set [5] is Enterococcus faecalis. The data set is described as follows: Ratio of levofloxacin MIC to compound MIC for Enterococcus faecalis. In kind it is functional. The gist of the method: as §1
For data set [6], the system named is Enterococcus faecalis. Nature of the data set: Antibacterial activity against 10^4 CFU Enterococcus faecalis 08-12 after 18 hrs by CLSI agar dilution method. The conditions noted are these: 08-12, 18 h. In kind it is functional.
The subject of data set [7] is Enterococcus faecium. The data set is described as follows: Antibacterial activity against 10^4 CFU Enterococcus faecium 06-7 after 18 hrs by CLSI agar dilution method. The format is functional. The conditions noted are these: 06-7, 18 h.
Data set [8] deals with Staphylococcus aureus. The data set is described as follows: Antibacterial activity against 10^4 CFU Staphylococcus aureus ATCC 25923 after 18 hrs by CLSI agar dilution method. In kind it is functional. The conditions noted are these: ATCC 25923, 18 h.
Data set [9] deals with Streptococcus pneumoniae. The data set is described as follows: Ratio of levofloxacin MIC to compound MIC for Streptococcus pneumoniae 08-4. In kind it is functional. The method in brief:
as §1

Data set [10] deals with Streptococcus pneumoniae. The data set is described as follows: Antibacterial activity against 10^4 CFU Streptococcus pneumoniae 08-4 after 18 hrs by CLSI agar dilution method. The note with it: 08-4, 18 h. The format is functional.
Data set [11] can be described thus: Cytotoxicity against MDCK cells after 48 hrs by CPE assay. In kind it is cell-based, Canis lupus familiaris. The note with it: dog. The gist of the method: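 MDCK cells kept in Minimum Essential Medium with Earle's salt plus 10% fetal bovine serum at 37 °C, 5% CO₂. […] Medium then replaced by assay medium with or without compound. After 48 h exposure, viability read by CPE assay. CC₅₀ calculated by Reed–Muench analysis.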

Data set [12] deals with Escherichia coli. The data set is described as follows: Antibacterial activity against 10^4 CFU Escherichia coli ATCC 25922 after 18 hrs by CLSI agar dilution method. The conditions noted are these: ATCC 25922, 18 h. In kind it is functional.
For data set [13], the system named is Staphylococcus aureus. Nature of the data set: Antibacterial activity against 10^4 CFU methicillin-sensitive Staphylococcus aureus 08-1 after 18 hrs by CLSI agar dilution method. The format is functional. The note with it: 08-1, 18 h.
The subject of data set [14] is Klebsiella pneumoniae. Nature of the data set: Antibacterial activity against 10^4 CFU Klebsiella pneumoniae 09-23 after 18 hrs by CLSI agar dilution method. The format is functional. The note with it: 09-23, 18 h.
Data set [15] deals with Enterococcus faecalis. Nature of the data set: Antibacterial activity against 10^4 CFU Enterococcus faecalis 08-10 after 18 hrs by CLSI agar dilution method. The format is functional. The note with it: 08-10, 18 h.
For data set [16], the system named is Enterococcus faecalis. Nature of the data set: Ratio of gatifloxacin MIC to compound MIC for Enterococcus faecalis. In kind it is functional. The method in brief:
as §1

The subject of data set [17] is Enterococcus faecalis. The data set is described as follows: Ratio of gemifloxacin MIC to compound MIC for Enterococcus faecalis. In kind it is functional. The method in brief: as §1
Data set [18] relates to Staphylococcus epidermidis. The data set is described as follows: Antibacterial activity against 10^4 CFU methicillin-sensitive Staphylococcus epidermidis 09-6 after 18 hrs by CLSI agar dilution method. In kind it is functional. The note with it: 09-6, 18 h.
Data set [19] has as its system Klebsiella pneumoniae. The data set is described as follows: Antibacterial activity against 10^4 CFU Klebsiella pneumoniae 09-22 after 18 hrs by CLSI agar dilution method. The conditions noted are these: 09-22, 18 h. In kind it is functional.
In data set [20] the test system is Pseudomonas aeruginosa. The data set is described as follows: Antibacterial activity against 10^4 CFU Pseudomonas aeruginosa 09-32 after 18 hrs by CLSI agar dilution method. The format is functional. The conditions noted are these: 09-32, 18 h.
Data set [21] relates to Enterococcus faecium. The data set is described as follows: Antibacterial activity against 10^4 CFU Enterococcus faecium 08-2 after 18 hrs by CLSI agar dilution method. The conditions noted are these: 08-2, 18 h. The format is functional.
The test system of data set [22] is Escherichia coli. The data set is described as follows: Antibacterial activity against 10^4 CFU Escherichia coli 08-21 after 18 hrs by CLSI agar dilution method. The conditions noted are these: 08-21, 18 h. The format is functional.

Each structure is given as a SMILES string. In brackets after ≈: the same amount, converted by molar mass.

Turning to `CO/N=C1\CN(c2c(F)cc3c(=O)c(C(=O)O)cn(C4CC4)c3c2OC)CCC1(C)N` (configuration not stated), the Ratio in [1] was determined as 16; with Enterococcus faecalis [5], 4; with Streptococcus pneumoniae [9], 4; in the data set with Enterococcus faecalis [16], 4; in the data set with Enterococcus faecalis [17], 4. The minimum inhibitory concentration (MIC) (in general, the least concentration at which growth counts as inhibited) against Staphylococcus aureus [2] is 0.25 µg/mL (≈ 0.578 µM); against Pseudomonas aeruginosa [3], 16 µg/mL (≈ 37 µM); in data set [4] it was 0.25 µg/mL (≈ 0.578 µM); against Enterococcus faecalis [6] it was 1 µg/mL (≈ 2.31 µM); against Enterococcus faecium [7], > 128 µg/mL; against Staphylococcus aureus [8], 0.125 µg/mL (≈ 0.289 µM). Further, the MIC against Streptococcus pneumoniae [10] was 0.5 µg/mL (≈ 1.16 µM); against Escherichia coli [12], > 128 µg/mL; against Staphylococcus aureus [13], 0.25 µg/mL (≈ 0.578 µM); against Klebsiella pneumoniae [14], > 128 µg/mL; against Enterococcus faecalis [15], 1 µg/mL (≈ 2.31 µM); in [18], 0.25 µg/mL (≈ 0.578 µM). Besides, the MIC with Klebsiella pneumoniae [19] was > 128 µg/mL; in the data set with Pseudomonas aeruginosa [20] it was 8 µg/mL (≈ 18.5 µM); with Enterococcus faecium [21], > 128 µg/mL; with Escherichia coli [22], > 128 µg/mL. In addition, half-maximal cytotoxicity in data set [11] (CC50 at 48 h) was put at 729 µM.
